From ChEMBL document CHEMBL1132931, “Screening of new antioxidant molecules using flow cytometry” (2000)
Active and inactive are the calls of the source. No cut-off for these calls is given here.

How the values were obtained:
[1] = Glutathione peroxidase-like activity at 10x(E -2) M concentration as NADP+/L/min; format: functional
[2] = Glutathione peroxidase-like activity at 10x(E -3) M concentration as NADP+/L/min; format: functional
[3] = Glutathione peroxidase-like activity at 10x(E -4) M concentration as NADP+/L/min; traces; format: functional
Mus musculus [4] = organism: Mus musculus; assay: Antioxidative property against stable murine-murine hybridoma (Mark 3) cell line; fluorescence at 488 nm; format: functional, organism-based
[5] = Glutathione peroxidase-like activity in relation to Ebselen glutathione peroxidase-like activity; format: functional; parameters: concentration or dose not given beside the values
Mus musculus [6] = organism: Mus musculus; assay: Glutathione peroxidase-like activity at 10x(E -4) M concentration measured as NADP+/L/min; format: functional
[7] = test system: Murine-murine hybridoma (mark 3); assay: (§1) Antioxidative property against stable murine-murine hybridoma (Mark 3) cell line; format: functional
[8] = Glutathione peroxidase-like activity in relative to Ebselen glutathione peroxidase-like activity; format: functional; parameters: concentration or dose not given beside the values
Method in brief: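 Glutathione peroxidase-like activity by the Paglia and Valentine method. Compound solution (100 µL) was added to phosphate buffer, pH 7, with H2O2 and GSH (1.5 × 10-1 M stock in 0.01 M HCl). NADP+ formation was read at 340 nm and expressed as µmol NADP+/L/min. Blanks checked direct NADPH oxidation by compounds. Ebselen was run as the reference.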

Mus musculus [9] = organism: Mus musculus; assay: Antioxidative property against stable murine-murine hybridoma (Mark 3) cell line; no effect; format: functional, organism-based
Mus musculus [10] = organism: Mus musculus; assay: as §1; format: functional
[11] = Glutathione peroxidase-like activity at 10x(E -2) M concentration; format: functional

Row | Molecule | Activity [1] [µM] | Activity [2] [µM] | Activity [3] | Effective molarity (Mus musculus [4]) | Activity [5] [%] | Activity (Mus musculus [6]) | Effective molarity [7] [M l-1] | Activity [8] [%] | NE (Mus musculus [9]) | Effective molarity (Mus musculus [10]) [M l-1] | Activity [11] [µM]
1 | CCOC(=O)c1sc(SC)c2c1ccc1c3ccccc3[nH]c12 | 133 | 38 | traces | fluorescence at 488 nm | 13 |  |  |  |  |  | 
2 | VITAMIN E | 20 | 33 |  |  | 2 | 15 µM | 1e-10 |  |  |  | 
3 | O=c1c2ccccc2[se]n1-c1ccccc1 [EBSELEN] | 1050 | 111 |  |  |  |  | 1e-05 | 100 |  |  | 
4 | c1ccc2c3c([nH]c2c1)-c1ccsc1SC3 | 75 | 71 |  |  |  | 44 µM/min | 1e-05 | 7 |  |  | 
5 | c1ccc2c(c1)[nH]c1c2ccc2[se]nnc21 | 51 | 31 |  |  |  | 20 µM/min |  | 5 | inactive |  | 
6 | CCOC(=O)c1cc2ccc3c(c4ccccc4n3C)c2o1 | 53 | 15 |  |  | 5 | 33 µM/min | 0.0001 |  |  |  | 
7 | COc1ccc2[nH]c3c4ccsc4ccc3c2c1 | 47 | 20 |  |  | 4 | 13 µM/min | 1e-06 |  |  |  | 
8 | CCOC(=O)c1c2[nH]c3ccc(OC)cc3c2cc2nc(C)sc12 | 215 | 58 |  |  | 21 | 40 µM/min | 1e-05 |  |  |  | 
9 | CCOC(=O)c1c2[nH]c3ccccc3c2cc2nc(C)sc12 | 506 | 46 |  |  | 48 | 33 µM/min | 1e-05 |  |  |  | 
10 | CCOC(=O)c1sc(SC)c2c1ccc1c3cc(OC)ccc3[nH]c12 | 151 | 9 |  |  | 14 | 26 µM/min |  |  |  |  | 
11 | CS(=O)(=O)n1c2ccccc2c2c3nn[se]c3ccc21 | 46 | 33 |  |  |  | 29 µM/min | 0.0001 | 4 |  |  | 
12 | CCOC(=O)c1cc2ccc3c(c4ccccc4n3C)c2s1 |  |  |  |  | 11 |  | 0.0001 |  |  |  | 
13 | COc1ccc2[nH]c3c(ccc4ccsc43)c2c1 | 60 | 22 |  |  | 6 | 4 µM/min |  |  |  |  | 
14 | Cn1cnc2c3[nH]c4ccccc4c3ccc21 | 42 | 20 |  |  | 4 | 29 µM/min | 1e-05 |  |  |  | 
15 | CS(=O)(=O)n1c2c(c3ccccc31)CCc1[se]nnc1-2 | 246 | 31 |  |  |  | 18 µM/min | 0.0001 | 23 |  |  | 
16 | c1ccc2c(c1)[nH]c1c2ccc2ccsc21 | 25 | 20 |  |  |  | 27 µM/min | 1e-05 | 2 |  |  | 
17 | COc1cccc2c1C(=O)c1[nH]c3ccccc3c1-2 | 369 | 29 |  |  | 35 | 20 µM/min |  |  |  | 1e-06 | 
18 | COC(=O)c1cc2ccc3c(c4ccccc4n3C)c2[se]1 | 104 | 31 |  |  |  | 29 µM/min | 1e-05 | 10 |  |  | 
19 | COc1ccc2[nH]c3c(c2c1)-c1cccc(OC)c1C3=O | 58 | 26 |  |  | 6 | 11 µM/min | 1e-05 |  |  |  | 
20 | Cc1nc2ccc3[nH]c4ccccc4c3c2s1 | 93 | 29 |  |  | 9 | 20 µM/min |  |  |  |  | 
21 | COc1ccc2[nH]c3ccc4nc(C)sc4c3c2c1 |  | 35 |  |  | 6 | 33 µM/min |  |  |  |  | 64
22 | c1ccc2c(c1)[nH]c1c3ccsc3ccc21 | 60 | 25 |  |  |  | 26 µM/min | 1e-05 | 6 |  |  | 
23 | CS(=O)(=O)n1c2c(c3ccccc31)-c1nn[se]c1CC2 | 140 | 33 |  |  |  | 31 µM/min | 0 | 13 |  |  | 
